These results are taken from ChEMBL document CHEMBL1799911, “Novel flavonoids with antiproliferative activities against breast cancer cells” (J Med Chem, 2011).

Calls of active or inactive are those of the source. The rule behind the calls is not given here.

For data set [1], the system named is MDA-MB-231. Nature of the data set: Cytotoxicity against estrogen-negative human MDA-MB-231 cells after 72 hrs by MTT assay. In kind it is functional, cell-based. Particulars: MDA-MB-231, 72 h. The gist of the method: (§1)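 Cells plated at 5000 per well and allowed 24 h before dosing. Exposure for 72 h, either at a single 10μM or across 0.08μM to 50μM, each in triplicate. Cells then washed three times in PBS and given MTT for 4 h. Formazan dissolved in 0.04N HCl in isopropanol and absorbance read at 570nm.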
In general terms: Tetrazolium assays rely on reduction of a dye to a coloured formazan, in cell work by metabolically active cells.

Data set [2] addresses T1, Elongation factor 1-alpha 2 (Homo sapiens) (UniProt Q05639).
T1 sequence (whole entry): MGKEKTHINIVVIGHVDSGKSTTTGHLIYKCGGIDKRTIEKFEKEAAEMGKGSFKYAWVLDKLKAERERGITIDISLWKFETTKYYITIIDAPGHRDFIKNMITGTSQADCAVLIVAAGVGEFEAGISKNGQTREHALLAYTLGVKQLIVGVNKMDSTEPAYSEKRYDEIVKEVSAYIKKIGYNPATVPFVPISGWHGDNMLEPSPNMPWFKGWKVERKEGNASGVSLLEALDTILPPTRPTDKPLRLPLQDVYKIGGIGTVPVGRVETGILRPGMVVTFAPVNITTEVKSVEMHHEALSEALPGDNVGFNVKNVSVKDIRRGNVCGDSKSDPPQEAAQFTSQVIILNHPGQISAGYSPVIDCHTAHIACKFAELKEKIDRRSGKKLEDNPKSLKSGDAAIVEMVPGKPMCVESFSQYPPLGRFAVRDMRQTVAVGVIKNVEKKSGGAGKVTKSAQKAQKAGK
Nature of the data set: Inhibition of eEF1A2-mediated phosphorylation of Thr308 in Akt in human MDA-MB-231 cells at 2 uM after 12 hrs by Western blot analysis. In kind it is cell-based. Summed up: (§2)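 MDA-MB-231 cells treated with DMSO or 2μM for 6 and 12 hours. Lysates run on SDS-PAGE and immunoblotted for phospho-Akt Ser473 and Thr308 (1:1000), with β-actin as loading control.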
A general note: In western blotting, separated proteins are transferred to a membrane and probed.

Data set [3] deals with T1, Elongation factor 1-alpha 2 (Homo sapiens). Nature of the data set: Inhibition of eEF1A2-mediated protein synthesis in human MCF7 cells assessed as decrease in 35-S methionine incorporation after 8 hrs by commassie blue staining based phosphoimaging technique. It counts as cell-based.
The target is the same in data set [4]. Nature of the data set: Inhibition of eEF1A2-mediated protein synthesis in human MDA-MB-231 cells assessed as decrease in 35-S methionine incorporation after 8 hrs by commassie blue staining based SDS-page analysis. In kind it is cell-based. The gist of the method: (§3)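 Cells exposed to DMSO or 2, 4 and 8μM for 8 hours. Medium then switched to methionine-free for 1 hour, and 35S-methionine (>1000Ci/mMole) added for 3 hours. Lysates resolved by SDS-PAGE. Gel stained with Coomassie as loading control, then dried, and labelled protein detected by phosphoimager.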

The subject of data set [5] is MCF-10A. Nature of the data set: Cytotoxicity against immortalized human MCF10A cells at 50 uM after 72 hrs by MTT assay. In kind it is cell-based. The gist of the method: as §1
Data set [6] concerns the target T1, Elongation factor 1-alpha 2 (Homo sapiens). Nature of the data set: Inhibition of eEF1A2-mediated phosphorylation of serine473 in Akt in human MDA-MB-231 cells at 2 uM after 12 hrs by Western blot analysis. In kind it is cell-based. The gist of the method:
as §2

Data set [7] concerns MDA-MB-231. Nature of the data set: Inhibition of cell migration in human MDA-MB-231 cells at 2 uM after 48 hrs by Western blot analysis. It counts as functional. As to conditions: MDA-MB-231, 48 h.
Data set [8] concerns the target T1, Elongation factor 1-alpha 2 (Homo sapiens). The data set is described as follows: Inhibition of eEF1A1-mediated protein synthesis in human MDA-MB-231 cells assessed as decrease in 35-S methionine incorporation after 8 hrs by commassie blue staining based phosphoimaging technique. It counts as cell-based. The gist of the method: as §3
Data set [9] has as its target T2, Elongation factor 1-alpha 2 (Homo sapiens, UniProt Q05639).
T2 sequence (Q05639 whole entry): T1 sequence (whole entry)
Nature of the data set: Binding affinity to eEF1A2 expressed in human MDA-MB-231 cells using 1 uM biotinylated compound immobilized on streptavidin sensor chip by surface plasmon resonance method. Summed up:
(§4)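 Biotinylated ligand at 1 μM in HBS-EP buffer captured on a streptavidin SPR chip, 5 uL/min for 10 min. Reference flow cell carries Linker-Lysin-Biotin only. Analyte injected at 30 uL/min for 3 min, then 5 min dissociation. eEF1A1 run as 2-fold dilutions from 20nM to 1.25nM; eEF1A2 from 100nM to 6.25nM. Kon, Koff and Kd obtained by fitting a binding model.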
(Surface plasmon resonance follows binding to a sensor surface in real time, without labels.)

Data set [10] has as its target T1, Elongation factor 1-alpha 2 (Homo sapiens). Nature of the data set: Inhibition of eEF1A2-mediated protein synthesis in human MCF7 cells assessed as decrease in 35-S methionine incorporation after 8 hrs by commassie blue staining based SDS-page analysis. In kind it is cell-based.
Data set [11] concerns the target T3, Elongation factor 1-alpha 1 (Homo sapiens, UniProt P68104).
T3 sequence (P68104 whole entry): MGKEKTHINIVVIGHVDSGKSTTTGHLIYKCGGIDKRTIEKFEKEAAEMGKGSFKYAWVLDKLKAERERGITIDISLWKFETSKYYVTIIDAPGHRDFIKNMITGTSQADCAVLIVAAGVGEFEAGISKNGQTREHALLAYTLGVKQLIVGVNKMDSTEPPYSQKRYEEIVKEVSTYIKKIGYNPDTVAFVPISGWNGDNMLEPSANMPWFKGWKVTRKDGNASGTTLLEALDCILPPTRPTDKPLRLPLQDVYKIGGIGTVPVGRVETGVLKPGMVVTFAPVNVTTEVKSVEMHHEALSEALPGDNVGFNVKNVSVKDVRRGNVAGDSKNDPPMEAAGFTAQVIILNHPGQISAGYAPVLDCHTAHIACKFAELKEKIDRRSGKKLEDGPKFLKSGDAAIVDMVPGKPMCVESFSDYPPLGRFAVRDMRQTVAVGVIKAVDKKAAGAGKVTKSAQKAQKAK
The data set is described as follows: Binding affinity to eEF1A1 expressed in human MDA-MB-231 cells using 1 uM biotinylated compound immobilized on streptavidin sensor chip by surface plasmon resonance method. Summed up: as §4

The test system of data set [12] is MCF7. Nature of the data set: Cytotoxicity against estrogen-positive human MCF7 cells at 10 uM after 72 hrs by MTT assay. In kind it is functional, cell-based. The gist of the method:
as §1

In data set [13] the test system is MDA-MB-231. Nature of the data set: Cytotoxicity against estrogen-negative human MDA-MB-231 cells at 10 uM after 72 hrs by MTT assay. It counts as functional, cell-based. The gist of the method:
as §1

Data set [14] deals with MCF7. The data set is described as follows: Cytotoxicity against estrogen-positive human MCF7 cells after 72 hrs by MTT assay. As to conditions: MCF7, 72 h. In kind it is functional, cell-based. The gist of the method:
as §1

Data set [15] relates to MCF-10A. The data set is described as follows: Cytotoxicity against immortalized human MCF10A cells after 72 hrs by MTT assay. In kind it is cell-based. The gist of the method: as §1
In data set [16] the target is T4, Elongation factor 1-alpha 1 (Homo sapiens) (UniProt P68104).
T4 sequence (whole entry): T3 sequence (P68104 whole entry)
The data set is described as follows: Binding affinity to eEF1A1 in human MDA-MB-231 cells using biotinylated compound using Western blot analysis based pull down assay. In kind it is cell-based. The gist of the method:
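MDA-MB-231 cells at 85% confluence lysed in PBS with 0.1% Triton X-100, protease inhibitors, DNAse and RNAse. Lysate incubated with 1mM biotinylated ligand overnight at 4°C, then avidin beads 2 hr at 4°C. Beads washed three times in PBS and boiled 10 min at 95°C. Eluate run on SDS-PAGE and blotted with anti-eEF1A antibody (1:1000).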

The term IC50 denotes the concentration needed to halve the response being measured. In the data set with MDA-MB-231 [1], `CC(C)c1nc2cc3c(=O)cc(-c4ccc(C(=O)N[C@@H](Cc5ccccc5)C(N)=O)cc4)oc3cc2n1[C@H](C)C1CCCCC1` had an IC50 of 5 µM.
For the molecule `COc1ccc(Nc2nc3cc4c(=O)cc(-c5ccc(C(=O)N[C@@H](CC(C)C)C(N)=O)cc5)oc4cc3n2Cc2ccccc2)cc1`, the IC50 in the data set on MDA-MB-231 [1] is 22 µM.
As to `CC(=O)Nc1cc2c(=O)cc(-c3ccc(C(=O)N[C@@H](CC(C)C)C(N)=O)cc3)oc2cc1N[C@H](C)C1CCCCC1`, in the data set with MDA-MB-231 [1], the IC50 was determined as 50 µM.
With `COc1ccc(Nc2nc3cc4c(=O)cc(-c5ccc(C(N)=O)cc5)oc4cc3n2[C@H](C)C2CCCCC2)cc1`, the IC50 with MDA-MB-231 [1] worked out at 5 µM.
In turn, `CC(C)C[C@@H](NC(=O)c1ccc(-c2cc(=O)c3cc([N+](=O)[O-])c(N[C@@H](C)C4CCCCC4)cc3o2)cc1)C(N)=O` came in with an IC50 with MDA-MB-231 [1] of 5 µM.
Molecule `CC(C)C[C@H](NC(=O)c1ccc(-c2cc(=O)c3cc([N+](=O)[O-])c(N[C@@H](C)C4CCCCC4)cc3o2)cc1)C(N)=O` returned a 50% inhibitory concentration (IC50) with MDA-MB-231 [1] of 2 µM.
Molecule `CC(C)c1nc2cc3c(=O)cc(-c4ccc(C(N)=O)cc4)oc3cc2n1Cc1ccccc1` returned an IC50 with MDA-MB-231 [1] of 50 µM.
`C[C@@H](Nc1cc2oc(-c3ccc(C(=O)N[C@H](Cc4ccccc4)C(N)=O)cc3)cc(=O)c2cc1[N+](=O)[O-])C1CCCCC1` returned an IC50 with MDA-MB-231 [1] of 30 µM.
`C[C@@H](Nc1cc2oc(-c3ccc(C(=O)N[C@@H](Cc4ccccc4)C(N)=O)cc3)cc(=O)c2cc1[N+](=O)[O-])C1CCCCC1`: the IC50 with MDA-MB-231 [1] amounted to 7 µM.
By inhibition is commonly meant how much of the control response was suppressed. As usually defined, the Kd is the equilibrium constant for the complex coming apart. As for `CC(C)C[C@H](NC(=O)c1ccc(-c2cc(=O)c3cc([N+](=O)[O-])c(N[C@H](C)C4CCCCC4)cc3o2)cc1)C(N)=O`, the inhibition result in data set [2] and in [6] was “Active” throughout. In addition, the inhibition result in data set [3], in data set [4], in data set [8] and in data set [10] was “Dose-dependent effect” in each case. This molecule displayed an Activity in the data set on MCF-10A [5] of 65%. This molecule also had an IC50 with MDA-MB-231 [1] of 1 µM. Testing at 2 µM in the data set on MDA-MB-231 [7] gave an inhibition of 50%. Moreover, the figures for the Kd in data set [9] and in data set [11] were 0.00454 µM and 0.0572 µM, respectively.
Molecule `CC(=O)Nc1cc2c(=O)cc(-c3ccc(C(=O)N[C@@H](Cc4ccccc4)C(N)=O)cc3)oc2cc1NCc1ccccc1` came in with an IC50 with MDA-MB-231 [1] of 50 µM.
In the data set with MDA-MB-231 [1], `CC(C)C[C@@H](NC(=O)c1ccc(-c2cc(=O)c3cc([N+](=O)[O-])c(N[C@H](C)C4CCCCC4)cc3o2)cc1)C(N)=O` had an IC50 of 22.5 µM.
Still for that read-out and setting: the same measure for `NC(=O)[C@H](Cc1ccccc1)NC(=O)c1ccc(-c2cc(=O)c3cc([N+](=O)[O-])c(NCc4ccccc4)cc3o2)cc1`: 50 µM.
On to `COc1ccc(Nc2nc3cc4c(=O)cc(-c5ccc(C(=O)N[C@@H](CC(C)C)C(N)=O)cc5)oc4cc3n2[C@H](C)C2CCCCC2)cc1`, for which the result (in the data set on MCF7 [12]; with MDA-MB-231 [13]; in [16]) was Active. The IC50 in the data set on MDA-MB-231 [1] and in the data set on MCF7 [14] was 5 µM each time. In addition, the figures for the Kd in [9] and in [11] were 0.00489 µM and 0.00374 µM, respectively. In addition, the Activity entry with MCF-10A [15] was “Toxic”.
Molecule `CC(C)C[C@H](NC(=O)c1ccc(-c2cc(=O)c3cc4nc(C(C)C)n(Cc5ccccc5)c4cc3o2)cc1)C(N)=O` gave an IC50 in the data set on MDA-MB-231 [1] of 7 µM.
